Measurements as given in ChEMBL document CHEMBL4190280, “Topological pattern for the search of new active drugs against methicillin resistant Staphylococcus aureus” (2017).
≈ marks a conversion by molar mass, not a printed value.

What was measured:
Staphylococcus aureus [1] = test: Bactericidal activity against methicillin-resistant Staphylococcus aureus subsp. aureus Rosenbach 1884; format: functional
In short: (§1)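 In vitro testing against MRSA by standard techniques, following the Spanish Society of Clinical Microbiology and Infectious Diseases (SEIMC) recommended protocol. MIC and MBC were determined, with concentrations compared in double (twofold) dilution steps.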

Staphylococcus aureus [2] = test: Antibacterial activity against methicillin-resistant Staphylococcus aureus subsp. aureus Rosenbach 1884; format: functional; in short: as §1

Cc1nccn1-c1cc2c(cc1F)c(=O)c(C(=O)O)cn2C1CC1
MBC (Staphylococcus aureus [1]): > 512 µg/mL | MIC (Staphylococcus aureus [2]): 32 µg/mL (≈ 97.8 µM)

CN(Cc1cccc2ccccc12)c1cc2c(cc1F)c(=O)c(C(=O)O)cn2C1CC1
MBC (Staphylococcus aureus [1]): 128 µg/mL (≈ 307 µM) | MIC (Staphylococcus aureus [2]): 1 µg/mL (≈ 2.4 µM)

CC1(C)[C@H](C(=O)O[C@H](C#N)c2cccc(Oc3ccccc3)c2)[C@@H]1/C=C(\Cl)C(F)(F)F [GAMMA-CYHALOTHRIN]
MBC (Staphylococcus aureus [1]): > 512 µg/mL | MIC (Staphylococcus aureus [2]): > 512 µg/mL

O=C(O)c1cn(C2CC2)c2cc(N3CCNCC3)c(F)cc2c1=O [CIPROFLOXACIN]
MBC (Staphylococcus aureus [1]): 256 µg/mL (≈ 773 µM) | MIC (Staphylococcus aureus [2]): 0.5 µg/mL (≈ 1.51 µM)

O=C(O)c1cn(C2CC2)c2cc(Cl)c(F)cc2c1=O
MBC (Staphylococcus aureus [1]): 512 µg/mL (≈ 1820 µM) | MIC (Staphylococcus aureus [2]): 32 µg/mL (≈ 114 µM)

O=C(O)c1cn(C2CC2)c2cc(F)c(F)cc2c1=O
MBC (Staphylococcus aureus [1]): > 512 µg/mL | MIC (Staphylococcus aureus [2]): 64 µg/mL (≈ 241 µM)

COc1cc2c(cc1OC)CN(c1cc3c(cc1F)c(=O)c(C(=O)O)cn3C1CC1)CC2
MBC (Staphylococcus aureus [1]): 128 µg/mL (≈ 292 µM) | MIC (Staphylococcus aureus [2]): 1 µg/mL (≈ 2.28 µM)

CO[C@@]12[C@H](COC(N)=O)C3=C(C(=O)C(C)=C(N)C3=O)N1C[C@@H]1N[C@@H]12 [MITOMYCIN]
MBC (Staphylococcus aureus [1]): 4 µg/mL (≈ 12 µM) | MIC (Staphylococcus aureus [2]): 0.5 µg/mL (≈ 1.5 µM)

Nc1nnc(-c2cccc(Cl)c2Cl)c(N)n1 [LAMOTRIGINE]
MBC (Staphylococcus aureus [1]): > 512 µg/mL | MIC (Staphylococcus aureus [2]): > 512 µg/mL
